From ChEMBL document CHEMBL4732237, “Discovery of 4-alkoxy-2-aryl-6,7-dimethoxyquinolines as a new class of topoisomerase I inhibitors endowed with potent in vitro anticancer activity” (2021)

Assays:
Type in all cases: functional
Conditions in all cases: read-out: GI
HL-60(TB) = test: Growth inhibition of human HL-60(TB) cells at 10 uM incubated for 48 hrs by sulforhodamine B assay relative to control
Procedure, shortened: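 NCI-60 one-dose screen: same culture, 48 h drug exposure and SRB read-out. Reported as percent growth relative to no-drug control and to time-zero cell number; 0–100 means growth inhibition, below 0 means lethality.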

MOLT-4 = test: Growth inhibition of human MOLT-4 cells at 10 uM incubated for 48 hrs by sulforhodamine B assay relative to control
Procedure, shortened: (§1)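 NCI one-dose screen. Cells grown in RPMI 1640 with 5% FBS and 2 mM L-glutamine, plated and incubated 24 h at 37 °C, 5% CO2. DMSO-dissolved drug added, then 48 h further incubation. Adherent cells fixed with cold TCA, suspension cells fixed after settling. Stained with 0.4% SRB, absorbance read at 515 nm. Reported as percent growth relative to no-drug control and time-zero cell number.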

EKVX = test: Growth inhibition of human EKVX cells at 10 uM incubated for 48 hrs by sulforhodamine B assay relative to control
Procedure, shortened: (§2)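 NCI-60 single-dose screen. Cells were grown in RPMI 1640 with 5% FBS and 2 mM L-glutamine and plated 24 h before drug addition. Compound was added at one concentration in DMSO-derived medium and incubated for 48 h at 37 °C in 5% CO2. Read-out was SRB protein stain at 515 nm. Result is percent growth versus the no-drug control and the time-zero cell count; values below 0 indicate lethality.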

HOP-62 = test: Growth inhibition of human HOP-62 cells at 10 uM incubated for 48 hrs by sulforhodamine B assay relative to control; procedure, shortened: as §2
HOP-92 = test: Growth inhibition of human HOP-92 cells at 10 uM incubated for 48 hrs by sulforhodamine B assay relative to control; procedure, shortened: as §2
NCI-H226 = test: Growth inhibition of human NCI-H226 cells at 10 uM incubated for 48 hrs by sulforhodamine B assay relative to control; procedure, shortened: as §1
NCI-H23 = test: Growth inhibition of human NCI-H23 cells at 10 uM incubated for 48 hrs by sulforhodamine B assay relative to control; procedure, shortened: as §1
NCI-H322M = test: Growth inhibition of human NCI-H322M cells at 10 uM incubated for 48 hrs by sulforhodamine B assay relative to control; procedure, shortened: as §1
NCI-H522 = test: Growth inhibition of human NCI-H522 cells at 10 uM incubated for 48 hrs by sulforhodamine B assay relative to control; procedure, shortened: as §1
COLO 205 = test: Growth inhibition of human COLO 205 cells at 10 uM incubated for 48 hrs by sulforhodamine B assay relative to control; procedure, shortened: as §2
KM12 = test: Growth inhibition of human KM12 cells at 10 uM incubated for 48 hrs by sulforhodamine B assay relative to control; procedure, shortened: as §2
SW-620 = test: Growth inhibition of human SW-620 cells at 10 uM incubated for 48 hrs by sulforhodamine B assay relative to control
Procedure, shortened: (§3)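 NCI one-dose screen across a 59-line panel. Cells were grown in RPMI 1640 with 5% FBS and 2 mM L-glutamine, plated and pre-incubated 24 h, then exposed to drug for 48 h at 37 °C, 5% CO2. Adherent cells were fixed with cold TCA (10% final), stained with 0.4% SRB in 1% acetic acid and read at 515 nm. Result is percent growth relative to no-drug control and time-zero cell count.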

SF-268 = test: Growth inhibition of human SF-268 cells at 10 uM incubated for 48 hrs by sulforhodamine B assay relative to control; procedure, shortened: as §1
SF-295 = test: Growth inhibition of human SF-295 cells at 10 uM incubated for 48 hrs by sulforhodamine B assay relative to control; procedure, shortened: as §1
SF-539 = test: Growth inhibition of human SF-539 cells at 10 uM incubated for 48 hrs by sulforhodamine B assay relative to control; procedure, shortened: as §1
SNB-75 = test: Growth inhibition of human SNB-75 cells at 10 uM incubated for 48 hrs by sulforhodamine B assay relative to control; procedure, shortened: as §1
LOX IMVI = test: Growth inhibition of human LOX IMVI cells at 10 uM incubated for 48 hrs by sulforhodamine B assay relative to control; procedure, shortened: as §2
M14 = test: Growth inhibition of human M14 cells at 10 uM incubated for 48 hrs by sulforhodamine B assay relative to control; procedure, shortened: as §2
MDA-MB-435 = test: Growth inhibition of human MDA-MB-435 cells at 10 uM incubated for 48 hrs by sulforhodamine B assay relative to control; procedure, shortened: as §2
SK-MEL-2 = test: Growth inhibition of human SK-MEL-2 cells at 10 uM incubated for 48 hrs by sulforhodamine B assay relative to control; procedure, shortened: as §1
SK-MEL-28 = test: Growth inhibition of human SK-MEL-28 cells at 10 uM incubated for 48 hrs by sulforhodamine B assay relative to control; procedure, shortened: as §1
SK-MEL-5 = test: Growth inhibition of human SK-MEL-5 cells at 10 uM incubated for 48 hrs by sulforhodamine B assay relative to control; procedure, shortened: as §1
UACC-257 = test: Growth inhibition of human UACC-257 cells at 10 uM incubated for 48 hrs by sulforhodamine B assay relative to control; procedure, shortened: as §3
UACC-62 = test: Growth inhibition of human UACC-62 cells at 10 uM incubated for 48 hrs by sulforhodamine B assay relative to control; procedure, shortened: as §3
OVCAR-3 = test: Growth inhibition of human OVCAR-3 cells at 10 uM incubated for 48 hrs by sulforhodamine B assay relative to control; procedure, shortened: as §1
OVCAR-5 = test: Growth inhibition of human OVCAR-5 cells at 10 uM incubated for 48 hrs by sulforhodamine B assay relative to control; procedure, shortened: as §1
OVCAR-8 = test: Growth inhibition of human OVCAR-8 cells at 10 uM incubated for 48 hrs by sulforhodamine B assay relative to control; procedure, shortened: as §1
SK-OV-3 = test: Growth inhibition of human SK-OV-3 cells at 10 uM incubated for 48 hrs by sulforhodamine B assay relative to control; procedure, shortened: as §1
A498 = test: Growth inhibition of human A498 cells at 10 uM incubated for 48 hrs by sulforhodamine B assay relative to control; procedure, shortened: as §3
SN12C = test: Growth inhibition of human SN12C cells at 10 uM incubated for 48 hrs by sulforhodamine B assay relative to control; procedure, shortened: as §1
PC-3 = test: Growth inhibition of human PC-3 cells at 10 uM incubated for 48 hrs by sulforhodamine B assay relative to control; procedure, shortened: as §1
MCF7 = test: Growth inhibition of human MCF7 cells at 10 uM incubated for 48 hrs by sulforhodamine B assay relative to control; procedure, shortened: as §2
MDA-MB-231 = test: Growth inhibition of human MDA-MB-231 cells at 10 uM incubated for 48 hrs by sulforhodamine B assay relative to control; procedure, shortened: as §2
Hs-578T = test: Growth inhibition of human HS-578T cells at 10 uM incubated for 48 hrs by sulforhodamine B assay relative to control; procedure, shortened: as §2
T47D = test: Growth inhibition of human T47D cells at 10 uM incubated for 48 hrs by sulforhodamine B assay relative to control; procedure, shortened: as §3
MDA-MB-468 = test: Growth inhibition of human MDA-MB-468 cells at 10 uM incubated for 48 hrs by sulforhodamine B assay relative to control; procedure, shortened: as §2

Structure (SMILES) | inhibition of growth at 10 µM (HL-60(TB)) [%] | inhibition of growth at 10 µM (MOLT-4) [%] | inhibition of growth at 10 µM (EKVX) [%] | inhibition of growth at 10 µM (HOP-62) [%] | inhibition of growth at 10 µM (HOP-92) [%] | inhibition of growth at 10 µM (NCI-H226) [%] | inhibition of growth at 10 µM (NCI-H23) [%] | inhibition of growth at 10 µM (NCI-H322M) [%] | inhibition of growth at 10 µM (NCI-H522) [%] | inhibition of growth at 10 µM (COLO 205) [%] | inhibition of growth at 10 µM (KM12) [%] | inhibition of growth at 10 µM (SW-620) [%] | inhibition of growth at 10 µM (SF-268) [%] | inhibition of growth at 10 µM (SF-295) [%] | inhibition of growth at 10 µM (SF-539) [%] | inhibition of growth at 10 µM (SNB-75) [%] | inhibition of growth at 10 µM (LOX IMVI) [%] | inhibition of growth at 10 µM (M14) [%] | inhibition of growth at 10 µM (MDA-MB-435) [%] | inhibition of growth at 10 µM (SK-MEL-2) [%] | further results
COc1cc2nc(-c3ccc(Cl)cc3)cc(OCCCN3CCOCC3)c2cc1OC | 62 | 62 | 62 | 62 | 62 | 62 | 62 | 62 | 62 | 62 | 62 | 62 | 62 | 62 | 62 | 62 | 62 | 62 | 62 | 62 | inhibition of growth at 10 µM (SK-MEL-28): 62%; inhibition of growth at 10 µM (SK-MEL-5): 62%; inhibition of growth at 10 µM (UACC-257): 62%; inhibition of growth at 10 µM (UACC-62): 62%; inhibition of growth at 10 µM (OVCAR-3): 62%; inhibition of growth at 10 µM (OVCAR-5): 62%; inhibition of growth at 10 µM (OVCAR-8): 62%; inhibition of growth at 10 µM (SK-OV-3): 62%; inhibition of growth at 10 µM (A498): 62%; inhibition of growth at 10 µM (SN12C): 62%; inhibition of growth at 10 µM (PC-3): 62%; inhibition of growth at 10 µM (MCF7): 62%; inhibition of growth at 10 µM (MDA-MB-231): 62%; inhibition of growth at 10 µM (Hs-578T): 62%; inhibition of growth at 10 µM (T47D): 62%; inhibition of growth at 10 µM (MDA-MB-468): 62%
COc1cc2nc(-c3ccc(Cl)cc3)cc(OCCCN3CCCC3)c2cc1OC | 62 | 62 | 62 | 62 | 62 | 62 | 62 | 62 | 62 | 62 | 62 | 62 | 62 | 62 | 62 | 62 | 62 | 62 | 62 | 62 | inhibition of growth at 10 µM (SK-MEL-28): 62%; inhibition of growth at 10 µM (SK-MEL-5): 62%; inhibition of growth at 10 µM (UACC-257): 62%; inhibition of growth at 10 µM (UACC-62): 62%; inhibition of growth at 10 µM (OVCAR-3): 62%; inhibition of growth at 10 µM (OVCAR-5): 62%; inhibition of growth at 10 µM (OVCAR-8): 62%; inhibition of growth at 10 µM (SK-OV-3): 62%; inhibition of growth at 10 µM (A498): 62%; inhibition of growth at 10 µM (SN12C): 62%; inhibition of growth at 10 µM (PC-3): 62%; inhibition of growth at 10 µM (MCF7): 62%; inhibition of growth at 10 µM (MDA-MB-231): 62%; inhibition of growth at 10 µM (Hs-578T): 62%; inhibition of growth at 10 µM (T47D): 62%; inhibition of growth at 10 µM (MDA-MB-468): 62%
COc1cc2nc(-c3ccc(C(F)(F)F)cc3)cc(OCCN3CCC(O)CC3)c2cc1OC | 13 | 13 | 13 | 13 | 13 | 13 | 13 | 13 | 13 | 13 | 13 | 13 | 13 | 13 | 13 | 13 | 13 | 13 | 13 | 13 | inhibition of growth at 10 µM (SK-MEL-28): 13%; inhibition of growth at 10 µM (SK-MEL-5): 13%; inhibition of growth at 10 µM (UACC-257): 13%; inhibition of growth at 10 µM (UACC-62): 13%; inhibition of growth at 10 µM (OVCAR-3): 13%; inhibition of growth at 10 µM (OVCAR-5): 13%; inhibition of growth at 10 µM (OVCAR-8): 13%; inhibition of growth at 10 µM (SK-OV-3): 13%; inhibition of growth at 10 µM (A498): 13%; inhibition of growth at 10 µM (SN12C): 13%; inhibition of growth at 10 µM (PC-3): 13%; inhibition of growth at 10 µM (MCF7): 13%; inhibition of growth at 10 µM (MDA-MB-231): 13%; inhibition of growth at 10 µM (Hs-578T): 13%; inhibition of growth at 10 µM (T47D): 13%; inhibition of growth at 10 µM (MDA-MB-468): 13%
